According to ChEMBL document CHEMBL2417380, “Synthesis, pharmacological assessment, and molecular modeling of 6-chloro-pyridonepezils: new dual AChE inhibitors as potential drugs for the treatment of Alzheimer's disease” (Eur J Med Chem, 2013):

Assays:
Cholinesterase [1] = molecular target: T1, Cholinesterase (Homo sapiens, UniProt P06276); experiment: Inhibition of human plasma BuChE using butyrylthiocholine as substrate by Ellman's method
Procedure, shortened: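 Ellman spectrophotometric assay with BuChE from human serum in 100 mM phosphate buffer, pH 8.0, at 30 °C. Butyrylthiocholine (0.4 mM) was the substrate and DTNB 0.2 mM. Absorbance change at 412 nm gave IC50 as the concentration giving 50% inhibition. Values are mean ± s.e.m. of at least three experiments run in quadruplicate.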

Acetylcholinesterase = Acetylcholinesterase (Homo sapiens, UniProt P22303); experiment: Inhibition of purified human erythrocyte AChE using […] as substrate by Ellman's method
[2] = Permeability of the compound at 1 mg/ml after 4 hrs by PAMPA; assay type: ADME; details: read-out: permeability
Procedure, shortened: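 PAMPA-BBB: donor filter impregnated with porcine brain lipid in dodecane (20 mg/mL). Compound dissolved in PBS (pH 7.4)/ethanol (7:3) and filtered before loading into the donor wells. The acceptor wells held PBS/ethanol (7:3). Incubated undisturbed 4 h at 25 °C. Acceptor concentration measured by UV at five wavelengths, in four wells, over at least three independent runs; mean (SD).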

Homo sapiens = species: Homo sapiens; experiment: Selectivity index, ratio of IC50 for human plasma BuChE to IC50 for purified human erythrocyte AChE
Procedure, shortened: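 Index computed as hBuChE IC50 divided by hAChE IC50. Both IC50s come from the Ellman assay in 100 mM phosphate buffer, pH 8.0, at 30 °C, read at 412 nm with DTNB 0.2 mM. AChE was purified from human erythrocytes with acetylthiocholine substrate; BuChE came from human serum with butyrylthiocholine substrate, each substrate at 0.4 mM.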

Cholinesterase [3] = molecular target: T1, Cholinesterase; experiment: Ratio of donepezil IC50 to compound IC50 for human plasma BuChE

T1 sequence (P06276 whole entry): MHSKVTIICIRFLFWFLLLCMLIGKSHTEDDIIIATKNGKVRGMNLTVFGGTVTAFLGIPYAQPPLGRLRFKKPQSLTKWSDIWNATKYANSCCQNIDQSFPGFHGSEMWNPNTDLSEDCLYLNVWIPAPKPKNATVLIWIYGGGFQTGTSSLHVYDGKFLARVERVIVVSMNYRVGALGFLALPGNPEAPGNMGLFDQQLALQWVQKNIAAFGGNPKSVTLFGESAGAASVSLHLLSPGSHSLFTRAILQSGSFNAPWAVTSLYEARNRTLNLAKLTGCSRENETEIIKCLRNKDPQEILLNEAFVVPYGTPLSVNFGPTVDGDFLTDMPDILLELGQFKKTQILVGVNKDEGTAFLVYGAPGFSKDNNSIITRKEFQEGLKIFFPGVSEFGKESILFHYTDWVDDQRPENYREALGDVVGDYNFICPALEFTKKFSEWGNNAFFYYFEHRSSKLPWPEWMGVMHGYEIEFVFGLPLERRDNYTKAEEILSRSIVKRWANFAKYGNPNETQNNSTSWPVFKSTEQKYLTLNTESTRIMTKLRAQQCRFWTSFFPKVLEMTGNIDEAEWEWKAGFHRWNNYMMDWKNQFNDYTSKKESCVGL
Chain of Acetylcholinesterase (P22303 whole entry): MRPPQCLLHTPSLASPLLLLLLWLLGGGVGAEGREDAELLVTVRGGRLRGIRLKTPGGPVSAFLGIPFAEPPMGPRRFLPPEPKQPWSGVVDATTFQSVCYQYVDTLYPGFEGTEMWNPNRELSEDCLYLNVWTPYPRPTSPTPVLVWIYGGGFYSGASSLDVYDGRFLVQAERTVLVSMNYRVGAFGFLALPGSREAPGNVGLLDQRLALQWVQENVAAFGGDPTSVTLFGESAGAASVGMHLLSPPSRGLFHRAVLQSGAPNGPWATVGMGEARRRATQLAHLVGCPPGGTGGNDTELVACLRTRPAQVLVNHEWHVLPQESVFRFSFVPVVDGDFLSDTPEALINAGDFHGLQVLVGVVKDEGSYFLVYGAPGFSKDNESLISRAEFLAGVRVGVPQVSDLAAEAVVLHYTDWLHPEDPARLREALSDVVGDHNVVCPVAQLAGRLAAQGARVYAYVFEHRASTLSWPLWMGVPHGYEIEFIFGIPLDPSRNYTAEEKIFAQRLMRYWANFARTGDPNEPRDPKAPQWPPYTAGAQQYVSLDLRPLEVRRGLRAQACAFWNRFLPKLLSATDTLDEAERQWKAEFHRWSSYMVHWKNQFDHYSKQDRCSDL

Row | SMILES | IC50 (Cholinesterase [1]) [µM] | IC50 (Acetylcholinesterase) [µM] | Papp at 4 h, 1 mg/ml [2] [×10⁻⁶ cm/s] | Ratio IC50 (Homo sapiens) | Ratio IC50 (Cholinesterase [3])
1 | N#Cc1c(Cl)nc(NCCC2CCN(Cc3ccccc3)CC2)c(C#N)c1-c1ccccc1 | > 10 | 4.4 |  |  | 
2 | N#Cc1cc(C#N)c(NCCCC2CCN(Cc3ccccc3)CC2)nc1Cl | 8.39 | 0.054 | 5.98 | 155 | 
3 | N#Cc1cc(C#N)c(NCCCCC2CCN(Cc3ccccc3)CC2)nc1Cl | 8.13 | 0.013 | 6.99 | 625 | 
4 | N#Cc1c(NCCC2CCN(Cc3ccccc3)CC2)nc(NCCC2CCN(Cc3ccccc3)CC2)c(C#N)c1-c1ccccc1 | > 10 | 9.77 |  |  | 
5 | N#Cc1cc(C#N)c(NCCC2CCN(Cc3ccccc3)CC2)nc1Cl | 0.47 | 0.31 | 8.52 | 1.52 | 5
6 | N#Cc1cc(C#N)c(NC2CCN(Cc3ccccc3)CC2)nc1NC1CCN(Cc2ccccc2)CC1 | > 10 | 7.3 | 5 |  | 
7 | N#Cc1cc(C#N)c(NC2CCN(Cc3ccccc3)CC2)nc1Cl | > 10 | 5.35 | 7.39 |  | 
8 | N#Cc1c(Cl)nc(NC2CCN(Cc3ccccc3)CC2)c(C#N)c1-c1ccccc1 | > 10 | 9.43 |  |  | 
9 | N#Cc1c(Cl)nc(NCCCCC2CCN(Cc3ccccc3)CC2)c(C#N)c1-c1ccccc1 | 5.62 | 0.031 | 10.3 | 181 | 
10 | N#Cc1c(Cl)nc(NCCCC2CCN(Cc3ccccc3)CC2)c(C#N)c1-c1ccccc1 | 9.41 | 3.86 | 10.1 | 2.43 | 
